Data taken from ChEMBL document CHEMBL4390648, “Chemical synthesis, crystal structure, versatile evaluation of their biological activities and molecular simulations of novel pyrithiobac derivatives” (Eur J Med Chem, 2019).
≈ marks a conversion by molar mass, not a printed value. Calls of active or inactive are those of the source. The rule behind the calls is not given here.

Assays:
[1] = tested on: Candida albicans; test: Antifungal activity against Candida albicans isolate 17 grown in RPMI 1640 medium incubated for 24 hrs by microdilution method; type: functional; settings: isolate 17, 24 h
Procedure, shortened: (§1)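 C. albicans standard strain SC5314 and clinical isolates g5 and 17# tested by broth microdilution in YNB or RPMI 1640 medium. Plates incubated at 35 °C for up to 72 h, with visual readings taken at 24 h. MIC taken as the lowest concentration preventing visible growth.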

[2] = tested on: Ceratobasidium cereale; test: Antifungal activity against Rhizoctonia cerealis assessed as reduction in growth at 50 mg/l by mycelium growth rate method relative to control; type: functional
Procedure, shortened: (§2)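 Mycelium growth rate method against S. sclerotiorum, P. capsici, P. piricola, R. cerealis, W. anthracnose and R. bakanae. Each compound tested at 50 mg/L, with chlorothalonil and PTB as controls. Relative inhibitory ratio (%) calculated from mycelial growth.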

[3] = tested on: Candida albicans; test: Antifungal activity against Candida albicans SC5314 grown in RPMI 1640 medium incubated for 24 hrs by microdilution method; type: functional; settings: SC5314, 24 h; procedure, shortened: as §1
[4] = tested on: Candida albicans; test: Inhibition of Candida albicans AHAS catalytic subunit at 10 uM using pyruvate as substrate measured after 30 mins by colorimetric method relative to control
Procedure, shortened: (§3)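 Colorimetric assay in 50 mM potassium phosphate pH 7.0 with 50 mM pyruvate, 1 mM thiamine diphosphate, 10 mM MgCl2 and 10 μM FAD. Incubated 30 min at 37 °C for plant AHAS and 30 °C for fungal AHAS. Acetolactate formed was then quantified.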

[5] = tested on: Candida albicans; test: Inhibition of Candida albicans AHAS catalytic subunit at 100 uM using pyruvate as substrate measured after 30 mins by colorimetric method relative to control; procedure, shortened: as §3
[6] = tested on: Candida albicans; test: Antifungal activity against Candida albicans isolate g5 grown in RPMI 1640 medium incubated for 24 hrs by microdilution method; type: functional; settings: isolate g5, 24 h; procedure, shortened: as §1
[7] = tested on: Candida albicans; test: Antifungal activity against Candida albicans SC5314 grown in YNB medium incubated for 24 hrs by microdilution method; type: functional; settings: SC5314, 24 h; procedure, shortened: as §1
[8] = tested on: Candida albicans; test: Antifungal activity against Candida albicans isolate 17 grown in YNB medium incubated for 24 hrs by microdilution method; type: functional; settings: isolate 17, 24 h; procedure, shortened: as §1
[9] = tested on: Candida albicans; test: Antifungal activity against Candida albicans isolate g5 grown in YNB medium incubated for 24 hrs by microdilution method; type: functional; settings: isolate g5, 24 h; procedure, shortened: as §1
[10] = tested on: Arabidopsis thaliana; test: Inhibition of Arabidopsis thaliana AHAS catalytic subunit using pyruvate as substrate at 100 uM measured after 30 mins by colorimetric method relative to control; procedure, shortened: as §3
[11] = tested on: Arabidopsis thaliana; test: Inhibition of Arabidopsis thaliana AHAS catalytic subunit using pyruvate as substrate at 10 uM measured after 30 mins by colorimetric method relative to control; procedure, shortened: as §3
[12] = tested on: Brassica rapa subsp. oleifera; test: Herbicidal activity against Brassica campestris L assessed as inhibition of rape root growth at 100 mg/l root growth incubated for 48 hrs relative to control; type: functional
Procedure, shortened: (§4)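 Rape seeds soaked in distilled water for 4 h, then placed on filter paper wetted with inhibitor solution, 15 seeds per 6-cm dish. Germinated in the dark at 28 °C for 48 h. Mean length of 10 roots per plate measured.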

[13] = tested on: Brassica rapa subsp. oleifera; test: Herbicidal activity against Brassica campestris L assessed as inhibition of rape root growth at 10 mg/l root growth incubated for 48 hrs relative to control; type: functional; procedure, shortened: as §4
[14] = tested on: Sclerotinia sclerotiorum; test: Antifungal activity against Sclerotinia sclerotiorum assessed as reduction in growth at 50 mg/l by mycelium growth rate method relative to control; type: functional; procedure, shortened: as §2
[15] = tested on: Phytophthora capsici; test: Antifungal activity against Phytophthora capsici assessed as reduction in growth at 50 mg/l by mycelium growth rate method relative to control; type: functional; procedure, shortened: as §2
[16] = tested on: Botryosphaeria berengeriana; test: Antifungal activity against Physalospora pyricola assessed as reduction in growth at 50 mg/l by mycelium growth rate method relative to control; type: functional; procedure, shortened: as §2
[17] = tested on: Colletotrichum; test: Antifungal activity against Colletotrichum (W. anthracnose) assessed as reduction in growth at 50 mg/l by mycelium growth rate method relative to control; type: functional; procedure, shortened: as §2
[18] = tested on: Fusarium fujikuroi; test: Antifungal activity against Gibberella fujikuroi assessed as reduction in growth at 50 mg/l by mycelium growth rate method relative to control; type: functional; procedure, shortened: as §2
[19] = tested on: Ceratobasidium cereale; test: Antifungal activity against Rhizoctonia cerealis assessed as reduction in growth mycelium growth rate method relative to control; type: functional, organism-based
Procedure, shortened: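 EC50 against R. cerealis derived from mycelium growth-rate inhibition over a concentration series, using a probit fit: Probit = m(log10[I] − log10[EC50]) + 5.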

[20] = tested on: Tobacco mosaic virus; test: Antiviral activity against Tobacco mosaic virus inoculated in Nicotiana tabacum leaves assessed as passivation by measuring local lesion numbers at 500 mg/l pre-incubated with virus for 30 mins followed by inoculation and measured up to 4 days; type: functional
Procedure, shortened: (§5)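 Passivation assay: TMV mixed with an equal volume of compound solution for 30 min, then rubbed onto the left half of N. tabacum L. leaves. The right half received virus mixed with solvent as control. Local lesions counted 3–4 days after inoculation. Compounds tested at 500 or 100 mg/L.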

[21] = tested on: Tobacco mosaic virus; test: Antiviral activity against Tobacco mosaic virus inoculated in Nicotiana tabacum leaves assessed as passivation by measuring local lesion numbers at 100 mg/l pre-incubated with virus for 30 mins followed by inoculation and measured up to 4 days; type: functional; procedure, shortened: as §5
[22] = tested on: Severe acute respiratory syndrome-related coronavirus; test: Inhibition of SARS coronavirus M protease using AVLQSGFRKK as substrate at 20 uM by FRET assay relative to control
Procedure, shortened: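 Purified SARS-CoV Mpro assayed by FRET. Protein, compound and substrate were preheated at 37 °C and oscillated. Fluorescence (ex 320/em 405 nm) was read every 5 s for 200 reads.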

[23] = tested on: Mythimna separata; test: Insecticidal activity against Mythimna separata assessed as larval mortality at 600 mg/l by leaf-dip method; type: functional

Structure (SMILES): COc1nc(OC)nc(Oc2cccc(I)c2)n1
- MIC [1]: > 100 µg/mL
- inhibition at 50 µg/mL [2]: 90.5%
- MIC [3]: > 100 µg/mL
- inhibition [4]: 0%
- inhibition [5]: 29.4%
- MIC [6]: > 100 µg/mL
- MIC [7]: > 100 µg/mL
- MIC [8]: > 100 µg/mL
- MIC [9]: > 100 µg/mL
- inhibition [10]: 84.7%
- inhibition [11]: 8.9%
- inhibition (INH) [12]: 88.1%
- inhibition (INH) [13]: 80.2%
- inhibition at 50 µg/mL [14]: 66.7%
- inhibition at 50 µg/mL [15]: 33.3%
- inhibition at 50 µg/mL [16]: 59.4%
- inhibition at 50 µg/mL [17]: 23.8%
- inhibition at 50 µg/mL [18]: 6.1%
- EC50 [19]: 10.9 µg/mL (≈ 30.4 µM)
- inhibition at 500 µg/mL [20]: 17.1%
- inhibition [21]: inactive
- inhibition [22]: 0%

Structure (SMILES): COc1cc(OC)nc(Sc2ccc(Cl)cc2C(=O)O)n1
- MIC [1]: > 100 µg/mL
- inhibition at 50 µg/mL [2]: 89.3%
- MIC [3]: > 100 µg/mL
- inhibition [4]: 80.6%
- inhibition [5]: 96.6%
- MIC [6]: > 100 µg/mL
- MIC [7]: > 100 µg/mL
- MIC [8]: > 100 µg/mL
- MIC [9]: > 100 µg/mL
- inhibition [10]: 100%
- inhibition [11]: 34%
- inhibition (INH) [12]: 54.5%
- inhibition (INH) [13]: 0%
- inhibition at 50 µg/mL [14]: 63.9%
- inhibition at 50 µg/mL [15]: 41.7%
- inhibition at 50 µg/mL [16]: 40.6%
- inhibition at 50 µg/mL [17]: 52.4%
- inhibition at 50 µg/mL [18]: 48.5%
- EC50 [19]: 14.1 µg/mL (≈ 43.2 µM)
- mortality at 600 µg/mL [23]: 5%
- inhibition at 500 µg/mL [20]: 0%
- inhibition [21]: inactive
- inhibition [22]: 4.6%

Structure (SMILES): COc1nc(OC)nc(Sc2ccc(C#N)cc2Br)n1
- MIC [1]: > 100 µg/mL
- inhibition at 50 µg/mL [2]: 94%
- MIC [3]: > 100 µg/mL
- inhibition [4]: 32.1%
- inhibition [5]: 68.6%
- MIC [6]: > 100 µg/mL
- MIC [7]: > 100 µg/mL
- MIC [8]: > 100 µg/mL
- MIC [9]: > 100 µg/mL
- inhibition [10]: 98.3%
- inhibition [11]: 53.1%
- inhibition (INH) [12]: 25%
- inhibition (INH) [13]: 0%
- inhibition at 50 µg/mL [14]: 13.9%
- inhibition at 50 µg/mL [15]: 8.3%
- inhibition at 50 µg/mL [16]: 56.3%
- inhibition at 50 µg/mL [17]: 19%
- inhibition at 50 µg/mL [18]: 51.5%
- EC50 [19]: 12.4 µg/mL (≈ 35.1 µM)
- mortality at 600 µg/mL [23]: 30%
- inhibition at 500 µg/mL [20]: 0%
- inhibition [21]: inactive
- inhibition [22]: 39.3%

Structure (SMILES): N#Cc1c(Cl)c(Cl)c(Cl)c(C#N)c1Cl [CHLOROTHALONIL]
- inhibition at 50 µg/mL [2]: 96.8%
- inhibition at 50 µg/mL [14]: 87.6%
- inhibition at 50 µg/mL [15]: 80.8%
- inhibition at 50 µg/mL [16]: 92.5%
- inhibition at 50 µg/mL [17]: 78.6%
- inhibition at 50 µg/mL [18]: 75.4%
- EC50 [19]: 5.3 µg/mL (≈ 19.9 µM)

Structure (SMILES): COc1nc(OC)nc(Sc2ccc(Br)cc2C(=O)O)n1
- MIC [1]: > 100 µg/mL
- inhibition at 50 µg/mL [2]: 58.3%
- MIC [3]: > 100 µg/mL
- inhibition [4]: 59.3%
- inhibition [5]: 96.7%
- MIC [6]: > 100 µg/mL
- MIC [7]: > 100 µg/mL
- MIC [8]: > 100 µg/mL
- MIC [9]: > 100 µg/mL
- inhibition [10]: 19%
- inhibition [11]: 12%
- inhibition (INH) [12]: 55.1%
- inhibition (INH) [13]: 5.2%
- inhibition at 50 µg/mL [14]: 66.7%
- inhibition at 50 µg/mL [15]: 33.3%
- inhibition at 50 µg/mL [16]: 59.4%
- inhibition at 50 µg/mL [17]: 23.8%
- inhibition at 50 µg/mL [18]: 6.1%
- mortality at 600 µg/mL [23]: 45%
- inhibition at 500 µg/mL [20]: 0%
- inhibition [21]: inactive
- inhibition [22]: 48.8%

Structure (SMILES): COc1nc(OC)nc(Sc2cccc(F)c2C#N)n1
- MIC [1]: 100 µg/mL (≈ 342 µM)
- inhibition at 50 µg/mL [2]: 52.4%
- MIC [3]: 100 µg/mL (≈ 342 µM)
- inhibition [4]: 46.3%
- inhibition [5]: 70.4%
- MIC [6]: 100 µg/mL (≈ 342 µM)
- MIC [7]: 6.25 µg/mL (≈ 21.4 µM)
- MIC [8]: 3.12 µg/mL (≈ 10.7 µM)
- MIC [9]: 12.5 µg/mL (≈ 42.8 µM)
- inhibition [10]: 86.5%
- inhibition [11]: 34.5%
- inhibition (INH) [12]: 26.2%
- inhibition (INH) [13]: 2.2%
- inhibition at 50 µg/mL [14]: 63.9%
- inhibition at 50 µg/mL [15]: 33.3%
- inhibition at 50 µg/mL [16]: 45.3%
- inhibition at 50 µg/mL [17]: 42.9%
- inhibition at 50 µg/mL [18]: 24.2%
- mortality at 600 µg/mL [23]: 20%
- inhibition at 500 µg/mL [20]: 0%
- inhibition [21]: inactive
- inhibition [22]: 90.8%
